Our source for the Activity and inhibition values is ChEMBL document CHEMBL1155278, “3,4-Diaryl-isoxazoles and -imidazoles as potent dual inhibitors of p38alpha mitogen activated protein kinase and casein kinase 1delta” (J Med Chem, 2009).

Calls of active or inactive are those of the source. No cut-off for these calls is given here.

Experiment [1] deals with Tyrosine-protein kinase SYK (Homo sapiens) (UniProt P43405). The experiment is described as follows: Inhibition of SYK assessed as residual activity at 10 uM by Cherenkov counting relative to control in presence of 20 uM ATP. The method in brief:
(§1)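 Single-concentration profiling at 10 μM in a 78-kinase panel. Kinase activity is expressed as a percentage of control assays run without compound.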

Experiment [2] addresses MAP kinase-interacting serine/threonine-protein kinase 1 (Homo sapiens) (UniProt Q9BUB5). Description: Inhibition of MNK1 assessed as residual activity at 10 uM by Cherenkov counting relative to control in presence of 50 uM ATP.
Experiment [3] concerns the target Serine/threonine-protein kinase PLK1 (Homo sapiens) (UniProt P53350). Description: Inhibition of PLK1 assessed as residual activity at 10 uM by Cherenkov counting relative to control in presence of 5 uM ATP. The method in brief: as §1
Experiment [4] concerns the target T1, Dual specificity tyrosine-phosphorylation-regulated kinase 3 (Homo sapiens) (UniProt O43781).
T1 sequence (whole entry): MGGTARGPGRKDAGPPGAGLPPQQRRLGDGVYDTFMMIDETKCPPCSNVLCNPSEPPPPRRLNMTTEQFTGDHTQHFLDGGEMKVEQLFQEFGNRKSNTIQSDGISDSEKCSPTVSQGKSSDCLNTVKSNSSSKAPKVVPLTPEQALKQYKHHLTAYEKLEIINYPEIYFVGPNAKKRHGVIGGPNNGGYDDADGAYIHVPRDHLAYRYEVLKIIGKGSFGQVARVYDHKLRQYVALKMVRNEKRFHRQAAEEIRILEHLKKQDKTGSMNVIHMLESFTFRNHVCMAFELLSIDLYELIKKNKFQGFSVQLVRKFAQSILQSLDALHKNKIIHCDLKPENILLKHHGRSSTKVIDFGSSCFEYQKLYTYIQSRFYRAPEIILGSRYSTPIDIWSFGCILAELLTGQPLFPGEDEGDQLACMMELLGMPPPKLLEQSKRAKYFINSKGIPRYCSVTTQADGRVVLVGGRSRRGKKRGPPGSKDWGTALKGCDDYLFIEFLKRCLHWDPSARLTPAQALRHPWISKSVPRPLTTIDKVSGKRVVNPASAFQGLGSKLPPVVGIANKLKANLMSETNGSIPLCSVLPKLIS
The experiment is described as follows: Inhibition of DYRK3 assessed as residual activity at 10 uM by Cherenkov counting relative to control in presence of 5 uM ATP. The method in brief: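 Single-point profiling at 10 µM in a panel of 78 protein kinases. Kinase activity is expressed as a percentage relative to control assays without compound.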

Experiment [5] relates to Casein kinase I isoform delta (Rattus norvegicus), Q06486 [M82F]. The note with it: 5 nM.
The target of experiment [6] is Ribosomal protein S6 kinase alpha-3 (Homo sapiens) (UniProt P51812). Description: Inhibition of RSK2 assessed as residual activity at 0.1 uM by Cherenkov counting relative to control in presence of 50 uM ATP. The method in brief:
(§2)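 Single-concentration screen at 0.1 μM in a 76-kinase panel. ATP for each kinase was set near its Km for ATP. Residual activity is given as a percentage of control assays without compound, mean of n = 3 ± SD.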

A short description of experiment [7]: Cell cycle arrest in human AC1-M88 cells assessed as accumulation at subG1 phase at 0.38 uM after 48 hrs by propidium iodide staining-based FACS analysis. Format: functional.
The nature of experiment [8]: Cell cycle arrest in human AC1-M88 cells assessed as accumulation at G2 phase at 0.38 uM after 48 hrs by propidium iodide staining-based FACS analysis. Format: functional.
For experiment [9], the target named is T2, MAP kinase-activated protein kinase 5 (Homo sapiens) (UniProt Q8IW41).
T2 sequence (whole entry): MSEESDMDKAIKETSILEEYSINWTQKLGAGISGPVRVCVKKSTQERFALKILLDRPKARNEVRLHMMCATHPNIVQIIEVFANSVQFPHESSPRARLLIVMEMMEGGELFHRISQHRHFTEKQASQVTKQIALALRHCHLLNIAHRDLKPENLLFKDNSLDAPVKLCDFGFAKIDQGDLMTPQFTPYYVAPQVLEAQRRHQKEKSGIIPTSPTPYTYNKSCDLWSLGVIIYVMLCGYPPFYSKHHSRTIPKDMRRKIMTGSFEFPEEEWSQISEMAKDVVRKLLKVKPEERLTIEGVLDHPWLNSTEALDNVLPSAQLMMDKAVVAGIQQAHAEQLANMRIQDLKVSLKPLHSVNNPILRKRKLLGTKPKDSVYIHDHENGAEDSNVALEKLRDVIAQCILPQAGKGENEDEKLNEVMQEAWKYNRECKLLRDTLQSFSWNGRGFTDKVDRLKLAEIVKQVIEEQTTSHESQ
Description: Inhibition of PRAK assessed as residual activity at 0.1 uM by Cherenkov counting relative to control in presence of 20 uM ATP. The method in brief: as §2

Experiment [10] has as its target T3, Inhibitor of nuclear factor kappa-B kinase subunit epsilon (Homo sapiens) (UniProt Q14164).
T3 sequence (whole entry): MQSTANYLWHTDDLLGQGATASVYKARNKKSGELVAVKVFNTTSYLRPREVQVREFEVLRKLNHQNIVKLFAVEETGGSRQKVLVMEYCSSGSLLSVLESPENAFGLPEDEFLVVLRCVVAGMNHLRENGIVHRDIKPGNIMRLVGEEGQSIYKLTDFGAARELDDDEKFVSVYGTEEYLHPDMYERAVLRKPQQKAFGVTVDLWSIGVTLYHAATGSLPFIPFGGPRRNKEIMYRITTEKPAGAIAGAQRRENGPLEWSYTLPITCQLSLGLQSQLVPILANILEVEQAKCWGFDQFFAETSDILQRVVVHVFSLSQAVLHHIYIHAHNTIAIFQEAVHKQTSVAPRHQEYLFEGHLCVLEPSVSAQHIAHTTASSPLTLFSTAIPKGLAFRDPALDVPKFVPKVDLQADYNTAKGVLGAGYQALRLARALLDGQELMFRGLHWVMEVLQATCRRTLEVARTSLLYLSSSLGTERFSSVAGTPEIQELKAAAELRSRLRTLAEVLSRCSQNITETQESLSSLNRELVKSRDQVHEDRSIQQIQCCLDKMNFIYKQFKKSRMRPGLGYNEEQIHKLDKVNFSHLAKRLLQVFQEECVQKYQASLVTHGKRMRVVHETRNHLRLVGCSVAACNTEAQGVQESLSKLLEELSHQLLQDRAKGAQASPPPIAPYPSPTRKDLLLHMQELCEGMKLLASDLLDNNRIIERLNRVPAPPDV
The experiment is described as follows: Inhibition of IKKepsilon assessed as residual activity at 0.1 uM by Cherenkov counting relative to control in presence of 50 uM ATP. The method in brief:
(§3)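 Single-concentration screen at 0.1 µM across a panel of 76 protein kinases. Each kinase was run at an ATP concentration approximating its ATP Km. Results are % mean residual activity versus control assays without compound (n = 3 ± SD).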

Experiment [11] has as its target Mitogen-activated protein kinase 1 (Homo sapiens) (UniProt P28482). Description: Inhibition of ERK2 assessed as residual activity at 0.1 uM by Cherenkov counting relative to control. The method in brief: as §3
Experiment [12] deals with Casein kinase I isoform delta (Homo sapiens, UniProt P48730). The experiment is described as follows: Inhibition of recombinant CK1delta kinase domain at 10 nM by ATP competitive binding assay.
Casein kinase I isoform delta, sequence (P48730 whole entry, looked up, the tested form may be a part, canonical isoform): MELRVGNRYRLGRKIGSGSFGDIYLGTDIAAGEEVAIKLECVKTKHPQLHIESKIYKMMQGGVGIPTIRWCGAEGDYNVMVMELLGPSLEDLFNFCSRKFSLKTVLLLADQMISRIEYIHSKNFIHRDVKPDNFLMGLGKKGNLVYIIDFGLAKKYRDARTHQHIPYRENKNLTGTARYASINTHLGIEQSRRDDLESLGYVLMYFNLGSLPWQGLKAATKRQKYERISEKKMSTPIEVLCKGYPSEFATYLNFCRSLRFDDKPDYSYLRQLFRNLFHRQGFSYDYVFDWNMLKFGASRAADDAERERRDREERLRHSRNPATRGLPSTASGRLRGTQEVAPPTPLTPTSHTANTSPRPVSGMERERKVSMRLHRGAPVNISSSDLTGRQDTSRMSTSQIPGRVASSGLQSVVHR

Serine/threonine-protein kinase PLK1 (Homo sapiens), sequence (P53350 whole entry): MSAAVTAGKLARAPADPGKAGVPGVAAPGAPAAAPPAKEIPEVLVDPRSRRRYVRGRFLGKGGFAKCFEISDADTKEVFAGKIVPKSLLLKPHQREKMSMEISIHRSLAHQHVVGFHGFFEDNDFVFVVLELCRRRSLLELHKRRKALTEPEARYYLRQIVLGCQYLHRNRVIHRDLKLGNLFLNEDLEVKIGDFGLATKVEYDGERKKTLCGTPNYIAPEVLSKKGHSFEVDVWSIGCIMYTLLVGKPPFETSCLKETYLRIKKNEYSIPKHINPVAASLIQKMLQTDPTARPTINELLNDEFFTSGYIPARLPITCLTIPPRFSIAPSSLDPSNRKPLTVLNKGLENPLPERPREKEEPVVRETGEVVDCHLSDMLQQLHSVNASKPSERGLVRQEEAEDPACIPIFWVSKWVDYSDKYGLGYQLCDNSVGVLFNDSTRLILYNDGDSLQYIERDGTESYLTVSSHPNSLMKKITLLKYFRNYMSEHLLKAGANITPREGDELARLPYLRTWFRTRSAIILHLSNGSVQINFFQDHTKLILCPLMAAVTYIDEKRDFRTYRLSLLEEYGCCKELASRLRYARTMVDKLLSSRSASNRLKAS
Ribosomal protein S6 kinase alpha-3 (Homo sapiens), sequence (P51812 whole entry): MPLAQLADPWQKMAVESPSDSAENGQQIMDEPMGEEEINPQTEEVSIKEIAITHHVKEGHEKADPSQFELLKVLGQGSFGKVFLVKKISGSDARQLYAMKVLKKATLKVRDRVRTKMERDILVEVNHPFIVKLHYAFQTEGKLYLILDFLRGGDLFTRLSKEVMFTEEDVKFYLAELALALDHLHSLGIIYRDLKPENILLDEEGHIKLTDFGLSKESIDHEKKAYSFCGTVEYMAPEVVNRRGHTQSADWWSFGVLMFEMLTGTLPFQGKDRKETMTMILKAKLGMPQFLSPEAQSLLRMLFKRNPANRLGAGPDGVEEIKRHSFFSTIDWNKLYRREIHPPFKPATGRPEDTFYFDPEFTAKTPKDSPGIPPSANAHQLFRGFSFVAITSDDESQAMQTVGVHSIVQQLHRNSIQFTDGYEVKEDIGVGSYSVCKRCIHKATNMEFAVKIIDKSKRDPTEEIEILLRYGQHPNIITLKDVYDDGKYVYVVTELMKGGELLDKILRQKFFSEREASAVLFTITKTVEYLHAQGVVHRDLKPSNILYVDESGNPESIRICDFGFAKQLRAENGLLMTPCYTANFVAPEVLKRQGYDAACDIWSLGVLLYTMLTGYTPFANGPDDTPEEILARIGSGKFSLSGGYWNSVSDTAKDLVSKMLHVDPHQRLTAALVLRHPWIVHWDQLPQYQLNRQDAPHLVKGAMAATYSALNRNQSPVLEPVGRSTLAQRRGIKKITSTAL
Mitogen-activated protein kinase 1 (Homo sapiens), sequence (P28482 whole entry, the tested form may be a part, canonical isoform): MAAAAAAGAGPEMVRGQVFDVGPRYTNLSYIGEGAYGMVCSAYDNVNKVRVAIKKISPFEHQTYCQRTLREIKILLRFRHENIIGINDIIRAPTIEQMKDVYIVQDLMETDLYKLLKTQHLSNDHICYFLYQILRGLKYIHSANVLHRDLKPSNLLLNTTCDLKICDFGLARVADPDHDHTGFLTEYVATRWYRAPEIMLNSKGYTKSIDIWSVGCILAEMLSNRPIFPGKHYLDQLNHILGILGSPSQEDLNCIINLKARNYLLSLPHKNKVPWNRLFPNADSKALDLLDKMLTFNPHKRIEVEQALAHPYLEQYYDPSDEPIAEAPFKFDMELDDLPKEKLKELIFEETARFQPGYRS
MAP kinase-interacting serine/threonine-protein kinase 1 (Homo sapiens), sequence (Q9BUB5 whole entry, looked up): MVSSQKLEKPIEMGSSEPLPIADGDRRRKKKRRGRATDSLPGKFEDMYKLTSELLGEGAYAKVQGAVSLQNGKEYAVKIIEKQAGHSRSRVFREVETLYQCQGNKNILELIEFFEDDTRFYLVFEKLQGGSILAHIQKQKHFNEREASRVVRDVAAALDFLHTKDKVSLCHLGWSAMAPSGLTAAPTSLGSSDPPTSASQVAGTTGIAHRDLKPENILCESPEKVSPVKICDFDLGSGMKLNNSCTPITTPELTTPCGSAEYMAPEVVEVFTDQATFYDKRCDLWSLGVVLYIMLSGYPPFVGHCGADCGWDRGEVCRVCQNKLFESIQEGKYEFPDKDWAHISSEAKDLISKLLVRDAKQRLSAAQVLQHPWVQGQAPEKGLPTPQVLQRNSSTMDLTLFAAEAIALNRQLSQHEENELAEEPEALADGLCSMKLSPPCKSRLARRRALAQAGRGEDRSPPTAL
Casein kinase I isoform delta (Rattus norvegicus), Q06486 [M82F], sequence (Q06486 whole entry M82F, canonical isoform): as the sequence (P48730 whole entry, looked up, the tested form may be a part, canonical isoform) above, with M82F, I381V counted along it

For `CC(C)c1noc(-c2ccc(F)cc2)c1-c1ccncc1`, the Activity turned out to be 114% in [1], 89% in [2], 93% in experiment [3] and 101% in experiment [4].

Consider `CC(C)c1onc(-c2ccc(F)cc2)c1-c1ccncc1`, for which the Activity amounted to 131% in [1], 96% in experiment [2], 104% in experiment [3] and 97% in experiment [4].

For the compound `COc1ccc(/C=C/C(=O)Nc2cc(-c3[nH]c(SC)nc3-c3ccc(F)cc3)ccn2)c(OC)c1`, in [5], the inhibition entry was “inactive”. Further, the Activity is 86% in experiment [6]; 87.1% in [7]; 3.08% in experiment [8]; 83% in experiment [9]; 97% in experiment [10]; 91% in [11].

As to `COc1ccc(/C=C/C(=O)Nc2cc(-c3[nH]c([S+](C)[O-])nc3-c3ccc(F)cc3)ccn2)c(OC)c1` (stereo not given), the Activity in experiment [6] worked out at 94%; in experiment [9], 101%; in experiment [10], 90%; in [11] it was 93%. In addition, the inhibition in experiment [12] amounted to 10%.
